Our source for the folding enthalpy and Tm values is the array DNA melting data of Ke et al. (doi:10.1101/2024.01.08.574731).

The nature of series [1]: folding enthalpy; higher = less favourable; fluorescence melt of hairpins on a sequencing array, two-state fit. To be noted: sodium 0.088 M. The method in brief: (§1)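 Hairpins were imaged by Cy3 fluorescence on a sequenced MiSeq flow cell with annealed Cy3 and quencher oligos, in 50 mM Na-HEPES pH 8.0, 25 mM NaCl, in 2.5 °C steps up to 60 °C. Bootstrapped two-state fits of normalised signals gave melting temperature and folding enthalpy. Four replicates were combined by inverse variance, and fitted temperatures were raised by 9.35 °C to match UV melts.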

The nature of series [2]: melting temperature; fluorescence melt of hairpins on a sequencing array, two-state fit, raised by 9.35 °C to match UV melts. The note with it: sodium 0.088 M. The method in brief:
as §1

Turning to GCGGTCGAAAGACACGC ((((((....))).))), the folding enthalpy in series [1] is -27.4 kcal/mol. Moreover, the Tm in series [2] worked out at 61.8 °C.
Regarding GCGGTCGAAAGACTCCGC ((((((....)))..))), in series [1], the folding enthalpy is -25.4 kcal/mol. Further, the Tm in series [2] came to 50.7 °C.
For GCGGTCTGCCGC ((((....)))), the folding enthalpy in series [1] was -22.7 kcal/mol. In addition, the Tm in series [2] amounted to 62.1 °C.
The like results for GCGGTGAACCGC ((((....)))) were, in that order, -30 kcal/mol and 61.1 °C.
Regarding GCGGTGCGAAAGCAGAGC ((..(((....)))..)), in series [1], the folding enthalpy was -33 kcal/mol. Also, in series [2], the Tm is 63.5 °C.
On to GCGGTGCGAAAGCCTCGC (((..((....))..))), for which, in series [1], the folding enthalpy is -22.2 kcal/mol. Moreover, the Tm in series [2] stood at 59.1 °C.
On to GCGGTGCGAAAGCGTCGC (((..((....))..))), for which, in series [1], the folding enthalpy was -32.6 kcal/mol. Further, the Tm in series [2] is 65.1 °C.
Consider GCGGTGCGAAAGCTGCGC (((..((....))..))), for which, in series [1], the folding enthalpy was -32.1 kcal/mol. Also, in series [2], the Tm turned out to be 64.2 °C.
With GCGGTGTCCCGC ((((....)))), the folding enthalpy in series [1] is -32.1 kcal/mol. For the same sequence, the Tm in series [2] amounted to 56.5 °C.
In the case of GCGGTGTCGAAAGACCGC (((..(((....)))))), the folding enthalpy in series [1] was -30.4 kcal/mol. Moreover, the Tm in series [2] is 58.9 °C.
In the case of GCGGTTAGCCGC ((((....)))), in series [1], the folding enthalpy was -24.3 kcal/mol. For the same sequence, in series [2], the Tm turned out to be 62.4 °C.
In the case of GCGGTTCCCCGC ((((....)))), the folding enthalpy in series [1] was -21 kcal/mol. In addition, in series [2], the Tm was 60.8 °C.
GCGGTTCTCCGC ((((....)))): the folding enthalpy in series [1] was -31.9 kcal/mol. The Tm in series [2] is 58.3 °C.
The like results for GCGGTTGGAAACAACCAC (.(((((....))))).) were, in that order, -14.8 kcal/mol and 44.8 °C.
The like results for GCGGTTGGAAACAACTGC ((.((((....)))).)) were, in that order, -46.5 kcal/mol and 55.6 °C.
In the case of GCGGTTTCCGC ((((...)))), the folding enthalpy in series [1] was -29.4 kcal/mol. Further, the Tm in series [2] was 60.5 °C.
Turning to GCGGTTTCGAAAGAACGC (((..(((....)))))), in series [1], the folding enthalpy is -26.5 kcal/mol. In addition, the Tm in series [2] amounted to 44.8 °C.
The like results for GCGTAAACACGC ((((....)))) were, in that order, -19.5 kcal/mol and 50.4 °C.
As for GCGTAAATACGC ((((....)))), the folding enthalpy in series [1] is -25.4 kcal/mol. In addition, the Tm in series [2] is 50 °C.
GCGTAACCGAAAGGTCGC (((..(((....)))))): the folding enthalpy in series [1] is -34.2 kcal/mol. Besides, in series [2], the Tm was 53 °C.
The like results for GCGTAACGAAAGTTCCGC (((.(((....))).))) were, in that order, -33.4 kcal/mol and 52.7 °C.
Regarding GCGTAAGCACGC ((((....)))), in series [1], the folding enthalpy is -9.59 kcal/mol. The Tm in series [2] worked out at 59.6 °C.
For the sequence GCGTACACGAAAGTGCGC (((..(((....)))))), the folding enthalpy in series [1] is -26.4 kcal/mol. Further, in series [2], the Tm is 52.8 °C.
For GCGTACCGAAAGGTCCGC (((.(((....))).))), in series [1], the folding enthalpy was -49.9 kcal/mol. Moreover, the Tm in series [2] was 58.2 °C.
Turning to GCGTACGAAAGTACTCGC ((((((....)))..))), the folding enthalpy in series [1] is -15.6 kcal/mol. The Tm in series [2] was determined as 46.5 °C.
The like results for GCGTACGAAAGTAGACGC ((((((....)))..))) were, in that order, -25.3 kcal/mol and 51.8 °C.
GCGTACGAAAGTAGGCGC ((((((....)))..))): the folding enthalpy in series [1] is -30 kcal/mol. Moreover, the Tm in series [2] worked out at 56 °C.
The like results for GCGTACGAAAGTAGTCGC ((((((....)))..))) were, in that order, -25.1 kcal/mol and 45.3 °C.
As to GCGTACGAAAGTATTCGC ((((((....)))..))), the folding enthalpy in series [1] is -25.5 kcal/mol. In series [2], the Tm is 40.7 °C.
Take GCGTACGCACGC ((((....)))): the folding enthalpy in series [1] was -17.1 kcal/mol. The Tm in series [2] is 56.9 °C.
GCGTACGGAAACGTATGC ((.((((....)))).)): the folding enthalpy in series [1] was -40.1 kcal/mol. Further, the Tm in series [2] was found to be 55.9 °C.
In the case of GCGTACTACGC ((((...)))), the folding enthalpy in series [1] was -24.6 kcal/mol. Also, the Tm in series [2] is 55.2 °C.
The like results for GCGTAGAAACGC ((((....)))) were, in that order, -18.6 kcal/mol and 48 °C.
GCGTAGCAACGC ((((....)))): the folding enthalpy in series [1] is -9.68 kcal/mol. Further, in series [2], the Tm was found to be 61.4 °C.
Take GCGTAGCGAAAGCACCGC (((..((....))..))): in series [1], the folding enthalpy is -10.6 kcal/mol. Moreover, in series [2], the Tm came out at 47.8 °C.
The like results for GCGTAGCGAAAGCGGCGC (((..((....))..))) were, in that order, -22.4 kcal/mol and 69.1 °C.
GCGTAGCGAAAGCTAGGC ((.((((....)))).)): in series [1], the folding enthalpy was -20.9 kcal/mol. Further, the Tm in series [2] was determined as 59.6 °C.
Take GCGTAGCGAAAGCTCTGC ((..(((....)))..)): the folding enthalpy in series [1] was -7.19 kcal/mol. Moreover, the Tm in series [2] stood at 43.8 °C.
In the case of GCGTAGCGAAAGCTGAGC ((..(((....)))..)), in series [1], the folding enthalpy is -16 kcal/mol. Besides, in series [2], the Tm came to 54.4 °C.
With GCGTAGCGAAAGCTTAGC ((..(((....)))..)), the folding enthalpy in series [1] is -14.6 kcal/mol. The Tm in series [2] was determined as 51.5 °C.
GCGTAGGCACGC ((((....)))): in series [1], the folding enthalpy was -14.1 kcal/mol. For the same sequence, the Tm in series [2] came to 60.8 °C.
For the sequence GCGTAGTCGAAAGACCGC (((..(((....)))))), the folding enthalpy in series [1] is -28.9 kcal/mol. Further, the Tm in series [2] stood at 52 °C.
On to GCGTATCGAAAGATTCGC (((.(((....))).))), for which the folding enthalpy in series [1] is -42.7 kcal/mol. Moreover, the Tm in series [2] came to 53.9 °C.
As to GCGTATCGACGC ((((....)))), in series [1], the folding enthalpy is -18.9 kcal/mol. Further, the Tm in series [2] is 52.6 °C.
The like results for GCGTATCTACGC ((((....)))) were, in that order, -24.4 kcal/mol and 56.9 °C.
Turning to GCGTATGCACGC ((((....)))), the folding enthalpy in series [1] was -13.3 kcal/mol. In series [2], the Tm worked out at 54.3 °C.
As for GCGTATGGAAACATACGC (((((((....))))))), the folding enthalpy in series [1] is -37.7 kcal/mol. Further, in series [2], the Tm stood at 68.2 °C.
The like results for GCGTATTTACGC ((((....)))) were, in that order, -26.7 kcal/mol and 54.5 °C.
As for GCGTCAAAACGC ((((....)))), the folding enthalpy in series [1] was -21.2 kcal/mol. The Tm in series [2] is 51.6 °C.
For the sequence GCGTCACCGAAAGGTCGC (((..(((....)))))), in series [1], the folding enthalpy is -25.2 kcal/mol. For the same sequence, the Tm in series [2] came to 51.2 °C.
On to GCGTCACTACGC ((((....)))), for which the folding enthalpy in series [1] is -25.3 kcal/mol. Also, in series [2], the Tm was 52.8 °C.
In the case of GCGTCAGACGC ((((...)))), the folding enthalpy in series [1] is -22.7 kcal/mol. Besides, in series [2], the Tm came to 52.3 °C.
The like results for GCGTCAGGAAACCAACGC ((((..(....)..)))) were, in that order, -25.1 kcal/mol and 40.3 °C.
The like results for GCGTCAGGAAACTAACGC ((((.((....)).)))) were, in that order, -28.1 kcal/mol and 44.7 °C.
Regarding GCGTCATAACGC ((((....)))), in series [1], the folding enthalpy is -23.4 kcal/mol. Besides, the Tm in series [2] was found to be 53.3 °C.
The like results for GCGTCATTACGC ((((....)))) were, in that order, -22.9 kcal/mol and 55 °C.
For GCGTCCAACGC ((((...)))), the folding enthalpy in series [1] was -19.9 kcal/mol. The Tm in series [2] is 53.6 °C.
As for GCGTCCCAACGC ((((....)))), the folding enthalpy in series [1] was -23.5 kcal/mol. Further, the Tm in series [2] was found to be 55.1 °C.
Regarding GCGTCCCGAAAGGGCCGC (((.(((....))).))), the folding enthalpy in series [1] was -23.7 kcal/mol. Moreover, the Tm in series [2] stood at 64.8 °C.
The like results for GCGTCCGAAAGGAAACGC ((((((....)))..))) were, in that order, -34.1 kcal/mol and 54.4 °C.
For the sequence GCGTCCGAAAGGAAGCGC ((((((....)))..))), the folding enthalpy in series [1] is -29.7 kcal/mol. Besides, the Tm in series [2] is 67.4 °C.
Turning to GCGTCCGAAAGGACACGC ((((((....)))..))), the folding enthalpy in series [1] was -14.6 kcal/mol. The Tm in series [2] came out at 60 °C.
Turning to GCGTCCGAAAGGACCGC ((((((....))).))), the folding enthalpy in series [1] was -19.6 kcal/mol. For the same sequence, the Tm in series [2] turned out to be 66.7 °C.
With GCGTCCGAAAGGAGACGC ((((((....)))..))), in series [1], the folding enthalpy is -31.4 kcal/mol. In addition, in series [2], the Tm worked out at 57.6 °C.
GCGTCCGAAAGGAGCCGC ((((((....)))..))): the folding enthalpy in series [1] was -16.9 kcal/mol. Moreover, the Tm in series [2] stood at 50.1 °C.
The like results for GCGTCCGGAAACGGATGC ((.((((....)))).)) were, in that order, -37.3 kcal/mol and 65.1 °C.
The like results for GCGTCGAACGC ((((...)))) were, in that order, -18.2 kcal/mol and 50.3 °C.
In the case of GCGTCGCGAAAGCCCCGC (((..((....))..))), the folding enthalpy in series [1] is -19.7 kcal/mol. The Tm in series [2] turned out to be 43.6 °C.
Consider GCGTCGCGAAAGCCTCGC (((..((....))..))), for which the folding enthalpy in series [1] was -21.7 kcal/mol. Also, in series [2], the Tm turned out to be 50.8 °C.
As for GCGTCGCGAAAGCGGTGC ((..(((....)))..)), the folding enthalpy in series [1] is -18.1 kcal/mol. In addition, the Tm in series [2] was determined as 58.9 °C.
With GCGTCGCGAAAGCGTGGC ((..(((....)))..)), the folding enthalpy in series [1] was -14.9 kcal/mol. Moreover, in series [2], the Tm amounted to 49.8 °C.
As to GCGTCGCGAAAGCTAGGC ((.(.((....)).).)), the folding enthalpy in series [1] was -20.9 kcal/mol. Moreover, the Tm in series [2] was 36.8 °C.
On to GCGTCGCGAAAGCTATGC ((.(.((....)).).)), for which the folding enthalpy in series [1] is -20.1 kcal/mol. Besides, the Tm in series [2] is 45 °C.
The like results for GCGTCGGGAAACCGACAC (.(((((....))))).) were, in that order, -11.2 kcal/mol and 48.1 °C.
Consider GCGTCGGGAAACTGGCGC (((.(.(....).).))), for which the folding enthalpy in series [1] is -37.1 kcal/mol. In addition, in series [2], the Tm amounted to 53.2 °C.
Turning to GCGTCGTCGAAAGACCGC (((..(((....)))))), the folding enthalpy in series [1] was -19.3 kcal/mol. In series [2], the Tm is 50.3 °C.
